From PubChem BioAssay
GRK2 aptamer HTS: human GRK2 inhibition via aptamer displacement; P25098; bead flow cytometry, FAM-aptamer displacement from GRK2; inhibition of aptamer binding, % at 10 µM; 330,000 tested, 0.59% active; AID 488847;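 active = inhibition of aptamer binding above 40%, roughly 3 SD of noise, on plates passing a quality check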;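 note: median bead fluorescence of bound FAM aptamer so fluorescent compounds give negative values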
CAL PDZ FP-1: CAL PDZ (human) peptide binding inhibition. Q9HD26. purified CAL PDZ, TMR-peptide fluorescence polarization, 1 h. inhibition, % at 24.9 µM. 300,000 tested, 0.92% active. AID 602252;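 active = mean inhibition of at least 30% with at least half of replicates also reaching 30%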
Tn7 DDE FP: DD(E)-Tn7 binding inhibition, primary FP screen; inhibition, % at 8.3 µM; P02675; 370,000 tested, 0.13% active; AID 720508; FP displacement of FITC-Tn7 peptide from fibrin DD(E); 0% = median of compound wells per plate;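 active = inhibition above the mean of compounds falling within the control limits plus 3 SD of them, cut at about 14% in these data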
Target sequence (P02675 whole entry, looked up): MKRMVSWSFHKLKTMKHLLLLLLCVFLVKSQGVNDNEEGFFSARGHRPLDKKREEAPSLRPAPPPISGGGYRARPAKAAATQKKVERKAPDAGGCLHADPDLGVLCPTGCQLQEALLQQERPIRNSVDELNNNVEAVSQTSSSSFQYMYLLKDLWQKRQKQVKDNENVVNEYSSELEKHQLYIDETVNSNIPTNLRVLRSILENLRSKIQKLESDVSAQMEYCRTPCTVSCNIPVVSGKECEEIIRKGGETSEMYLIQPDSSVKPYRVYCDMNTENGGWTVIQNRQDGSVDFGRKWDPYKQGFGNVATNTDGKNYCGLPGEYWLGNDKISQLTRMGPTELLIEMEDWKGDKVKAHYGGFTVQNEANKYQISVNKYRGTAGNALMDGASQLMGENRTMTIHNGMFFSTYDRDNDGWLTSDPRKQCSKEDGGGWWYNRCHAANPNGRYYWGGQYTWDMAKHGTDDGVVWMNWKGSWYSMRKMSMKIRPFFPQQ
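System: human fibrin DD(E); quantity: Fibrin-DD(E) at 2 µM final; also added: fluorescent Tn7 probe at 0.1 µM; compound dosing: single nominal test concentration of 8.3 µM per compound; schedule: 10 min preincubation, 3 h with tracer, room temperature; detection: fluorescence polarization of the labelled Tn7 tracer; repeats: one replicate per compound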
CAL PDZ FP-2: inhibitors of human CAL PDZ peptide binding; 330,000 tested, 0.02% active; Q9HD26; inhibition, % at 20 µM; purified CAL PDZ, TMR-peptide fluorescence polarization, 1 h;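 active = highest replicate inhibition of at least 40%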
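Test system: purified CerCALP PDZ construct; Compound dosing: one concentration, 20 µM compound; Also added: TMR-labelled reporter peptide T*-PRC34 bound in PDZ groove; Read-out: inhibition from polarization loss; Controls: unlabelled peptide and DMSO controls; Signal: FP readout, S and P plane fluorescence; Incubation: 1 h at RT.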
ARNT TACC3 PPI: disrupts binding between human ARNT and TACC3. Q9Y6A5. AlphaScreen His-ARNT PAS-B/GST-TACC3 binding, luminescence; TACC3 fragment carries E629A point mutation. inhibition, % at 9.99 µM. 390,000 tested, 0.66% active. AID 623870;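 active = mean inhibition of replicates at least 50% and at least half of replicates each reaching 50%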
DDE Tn6 FP inh: disrupts Tn6 cyclic peptide binding to fibrin D-Dimer-E complex | P02675 | Fibrin DD(E) TRITC-Tn6 fluorescence polarization displacement | inhibition, % at 8.3 µM | 370,000 tested, 0.21% active;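 active = inhibition above a per-campaign cutoff: mean of compounds within control limits plus 3 SD, cut at about 15% in these data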
GRK2 inh confirm: human GRK2 inhibition confirmation, cherry pick 1 | shares compounds with GRK2 aptamer HTS | bead-bound GRK2, FAM-aptamer displacement, flow cytometry | aptamer displacement, % at 10 µM | 2,000 tested, 4% active;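 active = aptamer displacement above 40%, near three times the noise of non-fluorescent compounds, on plates passing quality checks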;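 note: negative values mostly reflect intrinsic compound fluorescence rather than true enhancement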
FAM quench CP1: counter-screen for GRK2 aptamer inhibitors: fluorescent aptamer quenchers | 2,000 tested, under 10 active | shares compounds with GRK2 aptamer HTS | Carboxyfluorescein RNA aptamer on beads, flow cytometry quenching; hits give low values | fluorescence response (% of DMSO), % at 10 µM | AID 504580;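 active = compounds that quench the bead-bound fluorescent RNA probe, cutting fluorescence to under half of the solvent control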;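 note: counterscreen run without GRK2 so only probe quenching by compound is measured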
Numbers stand for hits; – = inactive; · = no result shown. A selection: hits, their analogues and other compounds. The true share with any hit is near 1.8%.

SMILES	GRK2 aptamer HTS	CAL PDZ FP-1	Tn7 DDE FP	CAL PDZ FP-2	ARNT TACC3 PPI	DDE Tn6 FP inh	GRK2 inh confirm	FAM quench CP1
C/C(=N\NC(=S)NC1CCCCC1)c1cccs1	–	–	–	–	–	–	·	·
CCN(CC)CCNC(=O)CNC(=O)c1nn(-c2ccc(OC)cc2)c(=O)c2ccccc12	–	–	–	–	–	–	–	–
CC(=O)NCCC(=O)Nc1cc(S(=O)(=O)N2CCOCC2)ccc1N1CCCC1	–	–	–	–	–	–	·	·
CCC(=O)NCc1csc(-c2cccs2)n1	–	–	–	–	–	–	·	·
Cc1cccc2cc(C#N)c(SCC(=O)N3CC(=O)Nc4ccccc43)nc12	57.0	·	–	–	–	–	–	–
N#CCCN(C(=O)COC(=O)c1cc(=O)[nH]c2ccccc12)c1ccccc1	45.0	–	–	–	–	–	–	–
CN(C)c1ccc(O)c2c1CC1CC3C(N(C)C)C(=O)C(C(N)=O)=C(O)[C@@]3(O)C(=O)C1=C2O (stereo partly drawn)	–	–	–	–	–	–	·	·
CC(C)Oc1ccc(NC(N)=O)cc1	89	–	–	–	–	–	–	–
Cc1ccc(NC(=O)CS(=O)CC(=O)Nc2ccc(N3CCOCC3)cc2)cc1Cl (stereo not drawn)	70	–	–	·	–	–	–	–
COc1cccc(CNC(=O)C[C@@H]2CC[C@H](NC(=O)C3CCC3)[C@H](CO)O2)c1	·	·	·	·	–	·	·	·
O=C(NCc1ccc(Cl)cc1)C(=O)c1cn(CC(=O)N2CCOCC2)c2ccccc12	45	–	–	–	–	–	–	–
Nc1ccc2nc(-c3ccc(-c4nc5ccc(N)cc5[nH]4)cc3)[nH]c2c1	85	·	–	·	·	–	–	–
C[C@@H]1CN([C@@H](C)CO)C(=O)c2cc(NC(=O)c3ccncc3)ccc2O[C@@H]1CN(C)C(=O)NC1CCCCC1	·	·	·	·	–	·	·	·
Cc1cccc(C)c1NC(=O)CN(C)CC(=O)c1c(N)n(Cc2ccccc2)c(=O)n(C)c1=O	–	–	–	–	–	–	–	–
CN(C)c1ccc(N=Nc2ccc(C(=O)O)cc2)cc1	54.0	–	–	–	–	–	–	–
O=C(Nc1ccc2c(c1)[C@H]1C[C@@H](CC(=O)N3CCc4ccccc4C3)O[C@@H](CO)[C@H]1O2)c1cccnc1	·	·	·	·	–	·	·	·
C[C@H]1CN([C@@H](C)CO)C(=O)Cc2cc(NC(=O)Nc3ccc(C(F)(F)F)cc3)ccc2O[C@H]1CN(C)C(=O)Nc1cccc2ccccc12	·	·	·	·	–	·	·	·
Cc1c(NS(=O)(=O)c2cc(C(=O)NCc3cccc(Cl)c3)ccc2Cl)c(=O)n(-c2ccccc2)n1C	·	–	–	–	–	–	·	·
COc1cc(C2OCC3C(c4ccc(OC5OC(CO)C(O)C(O)C5O)c(OC)c4)OCC23)ccc1O (stereo not drawn)	–	–	–	–	–	–	–	–
COc1ccc(C2Nc3cccc4cccc(c34)N2)cc1Br	68	–	–	·	–	–	–	–
COC(=O)c1ccccc1Nc1ccccc1	54	–	–	–	–	–	–	–
Cc1ccc(S(=O)(=O)N2c3ccccc3-c3c(ssc3=S)C2(C)C)cc1	–	–	–	–	–	–	·	·
CCOC(=O)CSc1nnc(CSc2nc3sc4c(c3c(=O)[nH]2)CCC4)n1C	67	–	–	–	–	–	–	–
COc1cc(C(c2c(C(=O)O)[nH]c3ccccc23)c2c(C(=O)O)[nH]c3ccccc23)ccc1OCc1ccccc1	–	·	–	–	–	–	·	·
CC(NC(=O)COC(=O)c1c[nH]c2ccccc12)c1ccccc1 (stereo not drawn)	–	·	–	–	·	–	–	–
CCN(CC)CCCNC(=O)CNC(=O)c1nn(-c2ccc(OC)cc2)c(=O)c2ccccc12	–	–	–	–	–	–	·	·
CNC(=O)NC(=O)COC(=O)c1n[nH]c2ccccc12	45.0	–	–	–	–	–	–	–
COc1ccc(S(=O)(=O)NCc2ccc3c(c2)OCO3)cc1OC	–	–	–	–	–	–	·	·
